# Sampled rows, rich in hits. Any-hit rate of the full collection: about 2.5%.
# FGF22 binding – shifts melting point of recombinant human FGF22; Q9HCT0; recombinant FGF22 thermal shift, SYPRO orange fluorescence; percent of sucrose octasulfate shift, DMSO zero; activity (Tm shift, normalised), % at 9.99 µM; 340,000 compounds, 1.5% hits; AID 651658;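 active = mean Tm shift, scaled 0 neutral to 100 positive control, at about 1.3% or above, every replicate too, limit read from the data; inconclusive = no clear call, values can overlap the other calls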
# Target sequence (Q9HCT0 whole entry, looked up): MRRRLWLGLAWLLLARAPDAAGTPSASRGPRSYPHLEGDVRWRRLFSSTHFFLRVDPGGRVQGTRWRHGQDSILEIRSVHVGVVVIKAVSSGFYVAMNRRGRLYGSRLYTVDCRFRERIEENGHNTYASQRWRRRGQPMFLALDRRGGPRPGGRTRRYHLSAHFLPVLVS
# miR-122 sensor – inhibitors of miR-122 in Huh7 cells; Huh7 miR-122 Renilla luciferase sensor, 48 h; neutral wells = 0, positive control = 100; activation (reporter increase), % at 12.5 µM; 340,000 compounds, 0.3% hits;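 active = mean replicate activation score at least 90 and every replicate individually at or above 90; inconclusive = only one of the two criteria met; inactive = neither criterion met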;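 also: higher luciferase means less miR-122 activity so hits act as miR-122 inhibitors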
# SIRT5 inh – sirtuin-5 (human) deacylase inhibition. 330,000 compounds, 1.1% hits. Q9NXA8. AID 652115. inhibition, % at 15 µM. Purified SirT5, succinyl-peptide AMC, trypsin-coupled fluorescence; in the data active = inhibition above about 15%; inconclusive = no clear call, values can overlap the other calls
# Target sequence (Q9NXA8 whole entry, looked up): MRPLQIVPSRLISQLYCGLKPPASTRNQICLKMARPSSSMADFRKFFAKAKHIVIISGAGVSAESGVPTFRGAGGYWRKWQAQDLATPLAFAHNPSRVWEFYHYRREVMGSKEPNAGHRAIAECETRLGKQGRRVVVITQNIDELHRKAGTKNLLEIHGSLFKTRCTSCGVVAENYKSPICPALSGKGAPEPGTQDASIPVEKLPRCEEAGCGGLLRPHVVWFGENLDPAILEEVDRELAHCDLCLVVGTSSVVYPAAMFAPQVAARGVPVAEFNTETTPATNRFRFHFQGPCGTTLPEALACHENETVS
# S100A4 inh HTS – blocks human S100A4 binding to myosin IIA peptide. P26447. S100A4/TAMRA-MyoIIA peptide fluorescence polarization. inhibition, % at 10.7 µM. 360,000 compounds, 0.14% hits;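 active = mean inhibition of at least 70% across replicates, with every replicate also reaching that level; inconclusive = mean inhibition reaches 70% but some replicates fall short; inactive = mean inhibition below 70%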
# Target sequence (P26447 whole entry, looked up): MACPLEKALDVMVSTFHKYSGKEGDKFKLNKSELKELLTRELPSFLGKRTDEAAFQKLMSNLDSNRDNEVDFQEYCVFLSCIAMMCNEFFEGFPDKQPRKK
#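 Test system: S100A4 monomer protein. Medium: HEPES buffer with Ca2+, pH 7.2. Reagent: fluorescent myosin IIA peptide, 5 nM. Compound dosing: single-point compound testing. Timing: 5 min between mix addition and reading. Benchmarks: DMSO neutral and TFP positive wells.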
# E-selectin induc – E-selectin induction on HUVECs. HUVEC E-selectin immunofluorescence imaging; normalized: neutral wells 0, TNF-alpha wells 100. activation, % at 7.58 µM. 260,000 compounds, 0.37% hits. P16581. AID 686992;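 active = mean E-selectin-positive cell signal at least 10% of the positive control, reached in at least 60% of replicates, without over 20% cell loss; inconclusive = no rule given, readout overlaps actives, possibly toxicity-flagged; inactive = the rest, including those meeting only one limit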
#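 material = human umbilical vein endothelial cells (HUVEC), E-selectin induction | quantity = 3,000 cells/well | medium = EGM-2 growth medium on 0.1% gelatin-coated wells | technique = immunofluorescence imaging | read-out basis = % PE-positive cells | control set = TNF-alpha positive control, DMSO neutral control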
# * hit, by the source's call; ? = inconclusive; · = no result given; ! = not active in a repeat; [ ] = remark or other dose.
SMILES,FGF22 binding,miR-122 sensor,SIRT5 inh,S100A4 inh HTS,E-selectin induc
Cc1nnc(SCc2cc([N+](=O)[O-])cc3c2OCOC3)n(N)c1=O,43*,-1,-6,-2,·
C[C@H](CO)N1C[C@H](C)[C@H](CN(C)S(=O)(=O)c2ccc(Cl)cc2)OCc2cnnn2CCCC1=O,0,-11,15*!,-6,0
COC(=O)c1cc(OC)c(OC)cc1NC(=O)c1ccccc1,·,1,·,·,·
C[C@@H]1CN([C@H](C)CO)C(=O)Cc2cc(NC(=O)Cc3cn(C)c4ccccc34)ccc2O[C@H]1CN(C)Cc1ccc(C(F)(F)F)cc1,0,4[16.7 µM],0,-7,152*
Cn1c(N)c(C(=O)COC(=O)c2ccc(Cl)nc2)c(=O)n(C)c1=O,43*,25,-7,-4,·
O=C1NN(c2ccccc2)C(=O)/C1=C\c1ccc(-c2cc([N+](=O)[O-])ccc2O)o1,·,-6,18*,-5,-2
CC(=O)Nc1ccc(CNc2nc(NC(C)C)nc3cc(-c4ccccc4)sc23)cc1,0,-17,0,-5,33*
O=C(O)CCC(=O)Nc1ccc(C(=O)OCC(=O)c2ccc(Cl)cc2Cl)cc1,43*,·,1,1,·
C[C@H]1CN([C@@H](C)CO)C(=O)c2cc(NC(=O)Nc3ccc(F)cc3)ccc2O[C@@H]1CN(C)C(=O)Nc1ccc(F)cc1,0,-1[16.7 µM],-1,-3,0
N=C1S/C(=C\c2ccc(-c3ccccc3C(=O)O)o2)C(=O)N1c1ccc2c(c1)OCO2,1,·,7,4,·
CC1CN(C)C(C)C/C1=N/Oc1ccccc1[N+](=O)[O-] (centres undefined),44*,2,-2,0,·
CCCN(C)C[C@@H]1Oc2cc(C3=CCCC3)ccc2S(=O)(=O)N([C@H](C)CO)C[C@@H]1C,·,-7[16.7 µM],·,·,0
O=C1Nc2ccc(S(=O)(=O)NCCCO)c3cccc1c23,0,82,-14,-3,·
COc1cccc(NC(=O)N2CC(=O)N3[C@@H](CO)[C@@H](c4ccc(C#CCC5CCCC5)cc4)[C@@H]3C2)c1,0,·,17*,4,0
COc1ccc(CN(C)C[C@@H]2Oc3ccc(NC(=O)c4ccncc4)cc3C(=O)N([C@@H](C)CO)C[C@H]2C)cc1,0,6[16.7 µM],-5,-3,56*
COc1cc(/C=N/NC(=O)c2cccnc2)ccc1OCC(=O)Nc1ccc(C)cc1,44*,·,-10,10,·
O=C(C[C@@H]1CC[C@@H](NC(=O)Cc2ccccn2)[C@@H](CO)O1)NCCCN1CCOCC1,0,·,15*,13,0
CC=Cc1ccc2n(c1=O)C[C@@H]1[C@@H](CO)[C@H](C(=O)NCC)[C@H]2N1S(=O)(=O)c1cn(C)cn1 (mixture of isomers),0,-2[16.7 µM],-19,-8,0
COc1ccc(S(=O)(=O)Nc2ccc3c(c2)C(=O)N([C@H](C)CO)C[C@H](C)[C@H](CN(C)C(=O)Nc2ccc4c(c2)OCO4)OCCCC[C@H](C)O3)cc1,0,-11[16.7 µM],17*,-3,0
Cn1c(=O)c2cc(NC(=S)NCc3ccccc3F)ccc2n1Cc1ccccc1,0,5,1,1,0
C[C@@H]1CN([C@@H](C)CO)C(=O)Cc2cc(NS(=O)(=O)c3ccc(Cl)cc3)ccc2O[C@H]1CN(C)S(=O)(=O)c1ccc(Cl)cc1,0,-26[16.7 µM],2,-26,1
O=C(Nc1ccc2c(c1)[C@H]1C[C@H](CC(=O)N3CCc4ccccc4C3)O[C@@H](CO)[C@H]1O2)Nc1ccccc1F,·,31[16.7 µM],·,·,2
C[C@@H]1CN([C@H](C)CO)C(=O)Cc2cc(NC(=O)Cc3cn(C)c4ccccc34)ccc2O[C@@H]1CN(C)C(=O)Nc1ccc(C(F)(F)F)cc1,0,0[16.7 µM],-3,-18,-7
CC(C)C(=O)N=C1SC2CS(=O)(=O)CC2N1Cc1ccccc1 (centres undefined),43*,3,1,7,0
O=C(C1CCOCC1)N1CC2(C1)[C@@H](c1ccccc1)[C@@H](CO)N2CCC(F)(F)F,·,·,26*,4,0
SMILES,FGF22 binding,miR-122 sensor,SIRT5 inh,S100A4 inh HTS,E-selectin induc
COc1cc(OC)c(C(=O)OCC(=O)Nc2cc(C)on2)cc1OC,43*,·,2,-1,5
Cc1cccc(NC(=O)CCN2CCOCC2)c1,·,-9,·,·,·
COCCNC(=O)C(=O)N/N=C(\C)CC(=O)Nc1ccc2c(c1)OCO2,0,·,-1,-17,0
Cc1cccc(N2CCN(C(=O)CCN3C(=O)C4C5C=CC(C5)C4C3=O)CC2C)c1 (centres undefined),44*,·,-3,-19,·
COc1ccccc1CNc1ncccc1[N+](=O)[O-],0,-8,16*,2,0
O=C(Nc1ccccc1)N[C@@H]1CC[C@H](CCNS(=O)(=O)c2cccc(F)c2)O[C@@H]1CO,0,·,-1,-5,0
C[C@H]1CN([C@@H](C)CO)C(=O)c2cc(C3=CCCCC3)cnc2O[C@@H]1CN(C)C(=O)NC1CCCC1,0,·,2,-30,-1
Cc1ccc(S(=O)(=O)Nc2ccc3c(c2)CC(=O)N([C@H](C)CO)C[C@H](C)[C@@H](CN(C)Cc2ccc(-c4ccccc4)cc2)O3)cc1,0,-7[16.7 µM],12,-7,0
CC(O)CNCc1ccc(Cl)cc1Cl (centres undefined),45*,·,-1,-4,·
CCN(CC)c1ccc(/C=N/NC(=O)c2cc3ccccc3[nH]2)cc1,0,2,-1,-5,11
O=C(NCC(c1ccc(F)cc1)N1CCOCC1)c1cc(F)c(F)c(F)c1F (centres undefined),43*,·,-3,1,·
O=C(O)c1ccc(NC(=O)c2cn(-c3ccccc3)nc2-c2ccccc2)cc1,·,1,4,2,·
COc1cccc2sc(NC(=O)c3ccc(S(=O)(=O)N4CCOCC4)cc3)nc12,0,1,15*,10,·
C[C@@H]1CN([C@@H](C)CO)C(=O)Cc2cc(NC(=O)Nc3ccc(F)cc3)ccc2O[C@H]1CN(C)C(=O)Nc1ccc(C(F)(F)F)cc1,1,-3[16.7 µM],·,·,52*
COc1ccc(CC(=O)OCC(=O)Nc2cc(S(=O)(=O)N3CCOCC3)ccc2N2CCCC2)cc1,43*,-1,5,-5,-1
CC1=NN(c2ccccc2)C(=O)/C1=C\c1cn(CCC#N)nc1-c1ccc(Cl)cc1,44*,·,1,3,·
CCOC(=O)C1=C(C)NC(=S)NC1c1ccsc1 (centres undefined),43*,·,-2,0,·
CCCS(=O)(=O)N1CCN(Cc2ccccc2[N+](=O)[O-])CC1,0,-4,-2,0,·
C[C@@H]1CN([C@@H](C)CO)C(=O)c2cccc(NC(=O)Nc3cccc4ccccc34)c2O[C@H]1CN(C)C(=O)Nc1cccc2ccccc12,0,9[16.7 µM],0,-15,1
COCCn1c(-c2ccc(-c3ccc([N+](=O)[O-])cc3Br)o2)nc2c1c(=O)[nH]c(=O)n2CC(C)C,0,-5,15*,-1,·
COCC(=O)Nc1ccc2c(c1)C(=O)N(C)C[C@@H](OC)[C@H](C)CN(Cc1ccccn1)[C@H](C)CO2,0,·,23*,3,0
C/C=C/c1ccc([C@@H]2[C@H](CO)N(C(=O)CC)C23CN(S(=O)(=O)CC)C3)cc1,0,·,-1,-8,0
CC(=O)N(C)C[C@H]1[C@H](c2ccc(-c3cccnc3)cc2)[C@@H](CO)N1C(=O)C1CC1,-1,125*[16.7 µM],1,4,0
